The text below walks through data of ChEMBL document CHEMBL1671701, “Discovery of potent small-molecule inhibitors of multidrug-resistant Plasmodium falciparum using a novel miniaturized high-throughput luciferase-based assay” (Antimicrob Agents Chemother, 2010).

pIC50: −log10 of the molar value. Counter-ions that a name gives are not always drawn. Where only a bound is given, the exact number is not on record here.

By pIC50 is commonly meant the IC50 on a negative log10 scale, so that one unit is a factor of ten. Lower therefore signals a high IC50.

The first test deals with Plasmodium falciparum. The experiment in a line: Antiplasmodial activity against Plasmodium falciparum 3D7 infected in RBCs by firefly luciferase reporter gene assay.
Settings: not given
It is filed as functional, organism-based. The method, boiled down:
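Sorbitol-synchronised 3D7 expressing firefly luciferase from the HRPII promoter, at 1% late-ring parasitemia and 3% hematocrit in RPMI/albumax II medium. Sixteen 2-fold dilutions from 17 μM to 0.5 nM, 48 h at 37°C under 5% O2/5% CO2/N2. Bright-Glo luminescence is normalised to untreated infected and uninfected-RBC wells. IC50 by four-parameter logistic fit.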
(Reporter assays use an easily measured gene product as a stand-in for the process of interest.)
Compound `CCNC(=O)N1CCN(CCCC(c2ccc(F)cc2)c2ccc(F)cc2)CC1` [AMPEROZIDE HYDROCHLORIDE] showed a negative logarithm of the IC50 (pIC50) of 7.46. On the same count and under the same terms, the figure for `CCNC(=O)N1CCN(CCCC(c2ccc(F)cc2)c2ccc(F)cc2)CC1` [AMPEROZIDE DIHYDROCHLORIDE] is 6.35.

Still in this test, the particulars now being: Plasmodium falciparum, 3D7.
`Oc1c(Cl)cccc1N1CCCCCCC1` had a pIC50 of 6.74. In the case of `CCCCN(Cc1ccccc1)c1ccccc1O`, the pIC50 is 6.38. `C=C[C@H]1CN2CC[C@H]1C[C@@H]2[C@@H](O)c1ccnc2ccccc12` [CINCHONINE] had a negative logarithm of the IC50 (pIC50) of 8.30. For the compound `Oc1c(Br)cccc1N1CCCCCCC1`, the negative logarithm of the IC50 (pIC50) is 6.37. Same read-out and setting: the figure for `CCN(CC)CCCC(C)Nc1c2ccc(Cl)cc2nc2ccc(OC)cc12` (stereo unspecified) [QUINACRINE DIHYDROCHLORIDE] is 9.00; for `CC1CCCN(c2cc(Cl)cc(Cl)c2O)C1` (stereo unspecified) it is 6.96. Same read-out and setting: the figure for `CCCN(CCC)[C@H]1CCc2c(F)ccc(O)c2C1` is 8.30; for `O=C(Nc1ccccc1)N1CCN(CCCC(c2ccc(F)cc2)c2ccc(F)cc2)CC1` it is 5.14; for `CCCN(CC1CC1)c1cc(OC)cc(Br)c1O` it is 6.54. As to `O=C1CCN(CCCC(c2ccc(F)cc2)c2ccc(F)cc2)CC1`, the pIC50 is 5.27. Take `CCCCN(C)c1cc(Br)cc(Br)c1O`: the pIC50 is 6.57. On to `Fc1ccc(C(CCCN2CCOCC2)c2ccc(F)cc2)cc1`, for which the pIC50 is 4.74. On the same count and under the same terms, as for `CC(C)CN(C)c1nc(N)c(C(=O)N=C(N)N)nc1Cl` [5-(N-METHYL-N-ISOBUTYL)AMILORIDE], the figure is 6.26; as for `CC[C@]1(O)C[C@H]2CN(CCc3c([nH]c4ccccc34)[C@@](C(=O)OC)(c3cc4c(cc3OC)N(C=O)[C@H]3[C@@](O)(C(=O)OC)[C@H](OC(C)=O)[C@]5(CC)C=CCN6CC[C@]43[C@@H]65)C2)C1` [VINCRISTINE], 9.00. Compound `Clc1ccc(CNC2CCN(Cc3ccccc3)CC2)cc1` gave a pIC50 of 6.60. Against the preceding compound, the pIC50 is 2.40 log units lower. Same read-out and setting: as for `CC(C)C[C@@H]1NC(=O)[C@H](CCCN)NC(=O)[C@H](C(C)C)NC(=O)[C@H](Cc2ccc(O)cc2)N[C@@H](CCC(=O)O)C(=O)N[C@@H](CC(N)=O)C(=O)[C@@H](Cc2ccccc2)NC(=O)[C@H](Cc2ccccc2)NC(=O)[C@@H]2CCCN2C(=O)[C@@H](Cc2ccccc2)NC1=O` [TYROTHRICIN], the figure is 10.30; as for `O[Si](CCCN1CCCCC1)(c1ccc(F)cc1)C1CCCCC1` (stereo unspecified), 8.40; as for `C=CC[N+](C)(C)c1ccc(CCC(=O)CCc2ccc([N+](C)(C)CC=C)cc2)cc1`, 6.97. For `N/C(=N\C(=O)c1nc(Cl)c(N)nc1N)NCc1ccc(Cl)c(Cl)c1` [3',4' DICHLOROBENZAMIL], the pIC50 is 6.84. Compound `CNC(=C[N+](=O)[O-])NCCSCc1ccc(CN(C)C)o1` [RANITIDINE HYDROCHLORIDE] had a pIC50 below 4.64. On to `CC(=O)N(C1=C(N(C)C)C(=O)c2ccccc2C1=O)c1cccc(Br)c1`, for which the pIC50 was 7.49.

In turn, `CC1CCCN(c2cccc(Br)c2O)C1` (stereo unspecified) showed a pIC50 of 6.89. On the same count and under the same terms, as for `c1ccc(CCN2CCC(NC3CCCCC3)CC2)cc1`, the figure is 6.05; as for `CC(=O)N(C1=C(N2CCCCC2)C(=O)c2ccccc2C1=O)c1cccc(Cl)c1`, 5.37; as for `CN1CCc2cccc3c2[C@H]1Cc1ccc(O)c(O)c1-3` [APOMORPHINE HYDROCHLORIDE], 6.43.

`C=C[C@H]1CN2CC[C@H]1C[C@@H]2[C@@H](O)c1ccnc2ccc(OC)cc12` [QUINIDINE SULFATE] showed a pIC50 of 7.25.

`Cc1cccc(C2=NN=C(c3ccc(Br)cc3)C2)c1O`: the pIC50 is 5.33. Consider `COc1ccc(O)c(N2CCCCC2)c1`, for which the pIC50 is 6.10. This pIC50 lies 0.77 log units higher than the previous one.

Compound `N=C(N)c1ccc(OCCCCCOc2ccc(C(=N)N)cc2)cc1` showed a pIC50 of 7.38. For the compound `Cc1ccnc(NS(=O)(=O)c2ccc(N)cc2)n1` [SULFAMERAZINE], the pIC50 was 8.22. Still for that read-out and setting: the figure for `CC[C@H]1CN2CCc3cc(OC)c(OC)cc3[C@@H]2C[C@@H]1C[C@H]1NCCc2cc(OC)c(OC)cc21` [EMETINE DIHYDROCHLORIDE HYDRATE] is 9.00.

Regarding `CCCN1CCC(NC(c2ccccc2)c2ccc(Cl)cc2)CC1` (stereo unspecified), the pIC50 was 5.96.

`N/C(=N\C(=O)c1nc(Cl)c(N)nc1N)NCc1ccccc1` [BENZAMIL HYDROCHLORIDE] showed a pIC50 of 6.66. Still for that read-out and setting: as for `Oc1c(Cl)cccc1C1=NN=C(c2ccc(Cl)cc2)C1`, the figure is 4.82. Turning to `CCCN(CC1CC1)c1cc(Br)cc(Br)c1O`, the pIC50 was 6.15. Still for that read-out and setting: as for `COc1ccc(CCN2CCC(Nc3nc4ccccc4n3Cc3ccc(F)cc3)CC2)cc1` [ASTEMIZOLE], the figure is 6.60; as for `COc1ccc(CNC2CCN(Cc3ccccc3)CC2)cc1`, 5.89.

On to `C=C[C@H]1CN2CC[C@H]1C[C@H]2[C@H](O)c1ccnc2ccc(OC)cc12` [QUININE SULFATE], for which the pIC50 is 6.55. Compared with the last compound, the pIC50 is 0.66 log units higher. Still for that read-out and setting: the figure for `O=c1ccc2ccccc2[nH]1` [OXYQUINOLINE HEMISULFATE] is 5.94; for `CCN(CC)CCNc1ccc(CO)c2sc3ccccc3c(=O)c12` [HYCANTHONE] it is 5.52; for `C[C@H]1[C@H](OC(=O)CCC(=O)O)O[C@@H]2O[C@@]3(C)CC[C@H]4[C@H](C)CC[C@@H]1[C@@]24OO3` [ARTESUNATE] it is 8.48. `CCCCCC[C@H]1C(=O)O[C@H](C)[C@H](NC(=O)c2cccc(NC=O)c2O)C(=O)O[C@@H](C)[C@@H]1OC(=O)CC(C)C` [ANTIMYCIN A] gave a pIC50 of 5.66.

The compound `Cc1ccc(CS(=O)(=O)N2CCN(CCCC(c3ccc(F)cc3)c3ccc(F)cc3)CC2)cc1` had a pIC50 of 6.10.

For `CC(=O)N(C1=C(N2CCOCC2)C(=O)c2ccccc2C1=O)c1ccccc1`, the pIC50 was 6.11.

The compound `Fc1ccc(C(CCCN2CCCCC2)c2ccc(F)cc2)cc1` gave a pIC50 of 5.22. On the same count and under the same terms, as for `N#Cc1ccc2c(c1)N(CCCN1CCC(O)CC1)c1ccccc1S2` [PERICIAZINE], the figure is 5.18; as for `CN/C(=N\CCSCc1nc[nH]c1C)NC#N` [CIMETIDINE], below 4.64; as for `Fc1ccc(C(CCCN2CCCC2)c2ccc(F)cc2)cc1`, 4.92. With `CNC(=C[N+](=O)[O-])NCCSCc1csc(CN(C)C)n1` [NIZATIDINE], the pIC50 was below 4.64. Regarding `Oc1c(Cl)cccc1C1=NN=C(c2ccc(F)cc2)C1`, the pIC50 is 5.82. `NC(=O)CCCCn1ccc(/N=C(\N)NCC(F)(F)F)n1` gave a pIC50 of 4.74. The compound `CCC(=O)O[C@]1(C(=O)CCl)[C@@H](C)C[C@H]2[C@@H]3CCC4=CC(=O)C=C[C@]4(C)[C@@]3(F)[C@@H](O)C[C@@]21C` [CLOBETASOL PROPIONATE] showed a pIC50 of 6.10. On to `CCN(CC)CCCC(c1ccc(F)cc1)c1ccc(F)cc1`, for which the negative logarithm of the IC50 (pIC50) is 5.24.

In turn, `CCCN(CC1CC1)c1cc(Cl)cc(Cl)c1O` showed a pIC50 of 6.48. On to `C[C@@H]1C[C@H]2[C@@H]3CCC4=CC(=O)C=C[C@]4(C)[C@@]3(Cl)[C@@H](O)C[C@]2(C)[C@@]1(OC(=O)c1ccco1)C(=O)CCl` [MOMETASONE FUROATE], for which the pIC50 was 5.82. Same read-out and setting: the figure for `CCN(c1nc(N)c(C(=O)NC(=N)N)nc1Cl)C(C)C` [5-(N-ETHYL-N-ISOPROPYL)AMILORIDE] is 6.08. The same measure, in the same setting: as for `NC(N)=Nc1nc(CSCC/C(N)=N/S(N)(=O)=O)cs1` [FAMOTIDINE], the figure is below 4.64; as for `CCCN1CCC(NCC(c2ccccc2)c2ccccc2)CC1`, 6.31.

Consider `Clc1cccc(CNC2CCN(Cc3ccccc3)CC2)c1`, for which the pIC50 is 5.96. The compound `CC(=O)N(C1=C(N2CCCCC2)C(=O)c2ccccc2C1=O)C1CCCCC1` gave a negative logarithm of the IC50 (pIC50) of 5.27. On the same count and under the same terms, as for `CCCc1nc2c(C)cc(-c3nc4ccccc4n3C)cc2n1Cc1ccc(-c2ccccc2C(=O)O)cc1` [TELMISARTAN], the figure is 5.79; as for `Fc1ccc(C(CCCN2CCNCC2)c2ccc(F)cc2)cc1`, 5.35; as for `CN(Cc1ccccc1)c1cc(Br)cc(Br)c1O`, 6.17. Same read-out and setting: as for `Oc1ccccc1N1CCCC2CCCCC21` (stereo unspecified), the figure is 6.39; as for `CCCCOc1ccc(CC(=O)NO)cc1` [BUFEXAMAC], 5.56. Still for that read-out and setting: as for `NCCc1c[nH]cn1` [HISTAMINE], the figure is 6.18.

`c1cc(CN2CCCCC2)cc(OCCCNc2nc3ccccc3s2)c1` [ZOLANTIDINE DIMALATE] showed a pIC50 below 4.64.

With `C/N=C(/NC#N)NCCSCc1csc(NC(=N)N)n1` [TIOTIDINE], the pIC50 was below 4.64. On the same count and under the same terms, the figure for `CN1CCN(CCCC(c2ccc(F)cc2)c2ccc(F)cc2)CC1` is 4.92. On the same count and under the same terms, as for `Clc1ccc(C(OCCN2CCCCC2)c2ccccc2)cc1` (stereo unspecified) [CLOPERASTINE HYDROCLORIDE], the figure is 5.31.

`O=S(=O)(c1ccccc1)N1CCN(CCCC(c2ccc(F)cc2)c2ccc(F)cc2)CC1` had a pIC50 of 5.52. The same measure, in the same setting: the figure for `N#CN/C(=N\CCNC(=O)c1ccc(N)cc1)NCCCOc1cccc(CN2CCCCC2)c1` [AMINOPOTENTIDINE] is 4.83. For `CN(C)c1nc(N)c(C(=O)NC(=N)N)nc1Cl` [5-(N,N-DIMETHYL)AMILORIDE HYDROCHLORIDE], the pIC50 is 5.96. Against the preceding compound, the pIC50 is 1.13 log units higher. Consider `CC[C@]1(O)C[C@@H]2CN(CCc3c([nH]c4ccccc34)[C@@](C(=O)OC)(c3cc4c(cc3OC)N(C)[C@H]3[C@@](O)(C(=O)OC)[C@H](OC(C)=O)[C@]5(CC)C=CCN6CC[C@]43[C@@H]65)C2)C1` [VINBLASTINE], for which the pIC50 is 8.70. The same measure, in the same setting: the figure for `CN(CCc1ccccc1)c1cc(Br)cc(Br)c1O` is 7.44.

The next test has as its system Plasmodium falciparum. The experiment in a line: Antiplasmodial activity against multidrug-resistant Plasmodium falciparum TM90C2B by SYBR Green 1-based fluorescence assay. It is filed as functional, organism-based.
Settings: not given
An outline of the steps: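 Resistant TM90C2B parasites are treated over a dose range and growth is read as SYBR green I fluorescence. IC50 comes from a fit of the log dose-response relationship, as the mean of at least three separate experiments.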
`CC(=O)N(C1=C(N(C)C)C(=O)c2ccccc2C1=O)c1cccc(Br)c1` gave a pIC50 of 7.03. Still for that read-out and setting: as for `CC(=O)N(C1=C(N2CCOCC2)C(=O)c2ccccc2C1=O)c1ccccc1`, the figure is 6.28.

In another test the test system is Plasmodium falciparum. Briefly: Antiplasmodial activity against Plasmodium falciparum 3D7 by SYBR Green 1-based fluorescence assay.
Settings: not given
It is filed as functional, organism-based.
`CC(=O)N(C1=C(N(C)C)C(=O)c2ccccc2C1=O)c1cccc(Br)c1` had a pIC50 of 6.89. The same measure, in the same setting: as for `CC(=O)N(C1=C(N2CCOCC2)C(=O)c2ccccc2C1=O)c1ccccc1`, the figure is 5.80.
